Read-outs that look alike come from different tables or passages of the source.
Assays:
Colo-205 cells = assay: MTT cytotoxicity assay, colon; format: cell-based, human; details: read-out: Colon (Colo-205) IC50
Summary of the method: (§1)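 Human Colo-205, PC-3, THP-1 and A549 cancer cells and normal epithelial fR-2 cells were grown in RPMI-1640 or DMEM with 10% fetal calf serum, penicillin and streptomycin, at 37 °C in 5.0% CO2. After overnight attachment, cells were exposed to 0.07, 0.7, 7.0 and 70.0 μM test compound for 24 h, then to MTT (250 μg mL−1) for 3–4 h. OD was read at 570 nm. Growth (%) = test OD/untreated OD × 100. IC50 was taken from concentration–growth curves as the mean of triplicates.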

fR-2 cells = assay: MTT cytotoxicity assay, normal epithelial cell line; format: cell-based; details: read-out: Normal (fR-2) IC50
Summary of the method: as §1

PC-3 cells = assay: MTT cytotoxicity assay, prostate; format: cell-based, human; details: read-out: Prostate (PC-3) IC50
Summary of the method: as §1

THP-1 cells = assay: MTT cytotoxicity assay, leukemia; format: cell-based, human; details: read-out: Leukemia (THP-1) IC50
Summary of the method: as §1

A549 cells = assay: MTT cytotoxicity assay, lung; format: cell-based, human; details: read-out: Lung (A549) IC50
Summary of the method: as §1

[1] = system: Colo-205, PC-3, THP-1, A549 and fR-2 cells; assay: MTT cytotoxicity assay, statements on the whole cell line panel; format: cell-based; details: Homo sapiens, 24 h, read-out: IC50 values (all tested cell lines)
Summary of the method: as §1

[2] = MTT, 24 h treatment, n = 3, mean ± SD

Row | Structure (SMILES) | IC50 (Colo-205 cells; Homo sapiens, COLO 205, 24 h) [µM] | IC50 (fR-2 cells; FR2, 24 h) [µM] | IC50 (PC-3 cells; Homo sapiens, PC-3, 24 h) [µM] | IC50 (THP-1 cells; Homo sapiens, THP-1, 24 h) [µM] | IC50 (A549 cells; Homo sapiens, A549, 24 h) [µM] | IC50 [1] [µM] | IC50 (Colo-205 cells; [2]) [µM] | IC50 (PC-3 cells; [2]) [µM] | IC50 (THP-1 cells; [2]) [µM] | IC50 (A549 cells; [2]) [µM] | IC50 (fR-2 cells; [2]) [µM]
1 | O=c1[nH]cc(F)c(=O)[nH]1 [5-Fluorouracil, reference compound] | 33.9 ± 1.9 | 335 ± 3.8 | – | – | – | – | – | – | – | – | –
2 | CCOC(=O)C1=C(C)NC(=O)NC1C(C)=CCc1cc2oc(=O)ccc2cc1OC (stereo not drawn) [Compound 5a, Ethyl 4-(4-(6-methoxy-2-oxo-2H-chromen-7-yl)but-2-en-2-yl)-6-methyl-2-oxo-1,2,3,4-tetrahydropyrimidine-5-carboxylate] | 37.6 ± 1.1 | 68.8 ± 1.1 | 40.8 ± 1.7 | 65.8 ± 1.4 | 67.8 ± 1.7 | – | – | – | – | – | –
3 | CCCC1NC(=O)NC(C)=C1C(=O)OCC (stereo not drawn) [Compound 6a, Ethyl 1,2,3,4-tetrahydro-6-methyl-2-oxo-4-propylpyrimidine-5-carboxylate] | > 70 | > 70 | > 70 | > 70 | > 70 | > 70 | – | – | – | – | –
4 | CCCCC1NC(=O)NC(C)=C1C(=O)OCC (stereo not drawn) [Compound 7a, Ethyl 4-butyl-1,2,3,4-tetrahydro-6-methyl-2-oxopyrimidine-5-carboxylate] | > 70 | > 70 | > 70 | > 70 | > 70 | > 70 | – | – | – | – | –
5 | CCCCCC1NC(=O)NC(C)=C1C(=O)OCC (stereo not drawn) [Compound 8a] | – | – | – | – | – | – | 18.6 ± 1 | 22.2 ± 1.6 | 43.8 ± 1.4 | 63.4 ± 1.1 | 67.2 ± 1.5
6 | CCCCCCC1NC(=O)NC(C)=C1C(=O)OCC (stereo not drawn) [Compound 9a, Ethyl-4-hexyl-1,2,3,4-tetrahydro-6-methyl-2-oxo-pyrimidine-5-carboxylate] | > 70 | > 70 | > 70 | > 70 | > 70 | > 70 | – | – | – | – | –
7 | CCOC(=O)C1=C(C)NC(=O)NC1C=Cc1cccc(O)c1 (stereo not drawn) [Compound 10a, Ethyl-4-(3-hydroxystyryl)-1,2,3,4-tetrahydro-6-methyl-2-oxopyrimidine-5-carboxylate] | > 70 | > 70 | 29.4 ± 1.2 | 42.1 ± 1.7 | > 70 | – | – | – | – | – | –
8 | CCOC(=O)C1=C(C)NC(=O)NC1C1=Cc2ccccc2CC1 (stereo not drawn) [Compound 11a, Ethyl-4-(3,4-dihydronaphthalen-2-yl)-6-methyl-2-oxo-1,2,3,4-tetrahydropyrimidine-5-carboxylate] | > 70 | > 70 | 29.3 ± 1.3 | > 70 | > 70 | – | – | – | – | – | –
9 | CCOC(=O)C1=C(C)NC(=O)NC1C1=C(Cl)c2ccccc2CC1 (stereo not drawn) [Compound 12a, Ethyl-4-(1-chloro-3,4-dihydronaphthalen-2-yl)-6-methyl-2-oxo-1,2,3,4-tetrahydropyrimidine-5-carboxylate] | > 70 | > 70 | > 70 | > 70 | > 70 | > 70 | – | – | – | – | –
10 | CCOC(=O)C1=C(C)NC(=O)NC1/C(CC(=O)OC)=C(\Cl)c1ccc(OC)c(OC)c1 (stereo not drawn) [Compound 13a, Ethyl-4-((Z)-3-(methoxycarbonyl)-1-chloro-1-(3,4-dimethoxyphenyl)prop-1-en-2-yl)-1,2,3,4-tetrahydro-6-methyl-2-oxopyrimidine-5-carboxylate] | 59.4 ± 1.6 | 67.6 ± 2.5 | 35.4 ± 2.2 | 23.2 ± 1.4 | 30.3 ± 2.9 | – | – | – | – | – | –
11 | CCOC(=O)C1=C(C)NC(=O)NC1c1ccc2c(c1)CCC(C)(C)O2 (stereo not drawn) [Compound 14a, Ethyl-1,2,3,4-tetrahydro-6-methyl-4-(2,2-dimethylchroman-6-yl)-2-oxo-pyrimidine-5-carboxylate] | > 70 | > 70 | > 70 | > 70 | > 70 | – | – | – | – | – | –
12 | CCOC(=O)C1=C(C)NC(=O)NC1/C=C\c1ccc2c(c1)CCC(C)(C)O2 (stereo not drawn) [Compound 15a, Ethyl-1,2,3,4-tetrahydro-6-methyl-4-((Z)-2-(2,2-dimethylchroman-6-yl)vinyl)-2-oxo-pyrimidine-5-carboxylate] | 27.3 ± 1.8 | > 70 | > 70 | > 70 | > 70 | – | – | – | – | – | –
13 | CCOC(=O)C1=C(C)NC(=O)NC1C=Cc1cccc(OC)c1OC (stereo not drawn) [Compound 17a, Ethyl 4-(2,3-dimethoxystyryl)-1,2,3,4-tetrahydro-6-methyl-2-oxopyrimidine-5-carboxylate] | 38.2 ± 1.4 | > 70 | 47.9 ± 2.1 | > 70 | 26.4 ± 1.1 | – | – | – | – | – | –
14 | CCOC(=O)C1=C(C)NC(=O)NC1C=Cc1cc(OC)c(OC)c(OC)c1 (stereo not drawn) [Compound 18a, Ethyl 4-(3,4,5-trimethoxystyryl)-1,2,3,4-tetrahydro-6-methyl-2-oxopyrimidine-5-carboxylate] | > 70 | > 70 | > 70 | > 70 | > 70 | > 70 | – | – | – | – | –
15 | CCOC(=O)C1=C(C)NC(=O)NC1C=Cc1ccc(OC)cc1OC (stereo not drawn) [Compound 19a, Ethyl-4-(2,4-dimethoxystyryl)-1,2,3,4-tetrahydro-6-methyl-2-oxopyrimidine-5-carboxylate] | 33.7 ± 1.8 | > 70 | > 70 | > 70 | 47.8 ± 2.4 | – | – | – | – | – | –
16 | CCOC(=O)C1=C(C)NC(=O)NC1/C=C/c1ccc2c(c1)OCO2 (stereo not drawn) [Compound 20a, Ethyl-4-((E)-2-(benzo[d][1,3]dioxol-6-yl)vinyl)-1,2,3,4-tetrahydro-6-methyl-2-oxo pyrimidine-5-carboxylate] | – | – | – | – | – | – | 23.4 ± 1.4 | > 70 | > 70 | > 70 | 68.7 ± 1.1
17 | CCOC(=O)C1=C(C)NC(=O)NC1c1ccc2c(c1)OCO2 (stereo not drawn) [Compound 21a, Ethyl-4-(benzo[d][1,3]dioxol-6-yl)-1,2,3,4-tetrahydro-6-methyl-2-oxopyrimidine-5-carboxylate] | 48.1 ± 2.1 | > 70 | > 70 | > 70 | > 70 | – | – | – | – | – | –
18 | COc1cccc2c1C(=O)c1c(O)c3c(c(O)c1C2=O)C[C@@](O)(C(=O)CO)C[C@@H]3O[C@H]1C[C@H](N)[C@H](O)[C@H](C)O1 [Doxorubicin, reference compound] | – | – | – | 0.018 ± 0.004 | – | – | – | – | – | – | –
19 | CC(=O)O[C@H]1C(=O)[C@@]2(C)[C@H]([C@H](OC(=O)c3ccccc3)[C@]3(O)C[C@H](OC(=O)[C@H](O)[C@@H](NC(=O)c4ccccc4)c4ccccc4)C(C)=C1C3(C)C)[C@]1(OC(C)=O)CO[C@@H]1C[C@@H]2O [Paclitaxel, reference compound] | – | – | 0.048 ± 0.008 | – | 5.1 ± 0.4 | – | – | – | – | – | –

— article PMC9057999 (RSC Advances, 2020)
